# From PubChem
# TAAR1 antag = antagonists of human TAAR1. Q96RJ0. inhibition, % at 3 µM. actives 1.5% (n = 360,000). CHO RD-HGA16 TAAR1, Fluo-8 calcium fluorescence, antagonist;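 active means inhibition above a per-plate cutoff, the mean inhibition of test compounds on that plate plus 3 SD, cut at about 49% in these data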;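 further: 0% = DMSO plus EC80 beta-PEA response and 100% = DMSO alone without agonist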
# Target sequence (Q96RJ0 whole entry, looked up): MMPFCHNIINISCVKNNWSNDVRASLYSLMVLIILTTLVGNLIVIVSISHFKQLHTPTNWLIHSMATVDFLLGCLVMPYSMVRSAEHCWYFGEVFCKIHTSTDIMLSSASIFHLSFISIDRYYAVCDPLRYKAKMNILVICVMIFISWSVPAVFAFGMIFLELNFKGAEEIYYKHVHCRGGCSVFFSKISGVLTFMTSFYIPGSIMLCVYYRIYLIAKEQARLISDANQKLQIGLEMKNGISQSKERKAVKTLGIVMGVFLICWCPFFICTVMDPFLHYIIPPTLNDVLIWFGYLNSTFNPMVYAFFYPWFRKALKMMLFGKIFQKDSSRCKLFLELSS
#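 test system = CHO RD-HGA16 cells bearing hTAAR1 | replication = singlicate | controls = DMSO-only wells and EC80 β-PEA-stimulated wells | reagent = EC80 β-phenethylamine stimulus | read-out basis = percent inhibition of PEA-evoked calcium signal, max/basal emission ratio | schedule = seeding 17-24 h prior, 75-min 37 °C, 30-min RT dye loading | signal = kinetic Fluo-8 calcium fluorescence measurement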
# TAAR1 ag = human TAAR1 agonism. Q96RJ0. CHO RD-HGA16 TAAR1, Fluo-8 calcium fluorescence; vehicle wells 0%, saturating PEA agonist 100%. activation, % at 3 µM. actives 0.99% (n = 360,000);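 active means activation above the mean activation of all test compounds in the run plus 3 SD, cut at about 38% in these data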
#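 System: CHO-derived RD-HGA16 cells with stable Gα16 and human TAAR1. Times: 17-24 h plating, Fluo-8 75 min 37 °C, 30 min RT. Measured by: calcium-sensitive Fluo-8 signal, excitation 470-495, emission 515-575 nm. Read-out basis: % activation relative to PEA EC100 response. Control set: DMSO and PEA EC100. Repeats: no replicates (n 1).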
# Platelet DG rel = platelet dense granule release activity | human platelet-rich plasma, SFLLRN dense granule ATP release, luminescence | inhibition, %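 (compounds screened at 7.5 µM in platelet-rich plasma)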 | actives 0.22% (n = 300,000) | AID 1663;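 active means mean replicate score, as percent of positive control, at or above 50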
# Rce1 inh = inhibitors of yeast Ras-converting enzyme; Q03530; yeast membranes, quenched prenylated peptide cleavage fluorescence; calls only; actives 0.27% (n = 290,000);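 active means fall in fluorescence gain of 50% or more versus controls, with final raw signal at or below 3038400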;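 further: plate controls were neutral control wells for no effect and wells lacking membranes for full effect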
# Target sequence (Q03530 whole entry, looked up): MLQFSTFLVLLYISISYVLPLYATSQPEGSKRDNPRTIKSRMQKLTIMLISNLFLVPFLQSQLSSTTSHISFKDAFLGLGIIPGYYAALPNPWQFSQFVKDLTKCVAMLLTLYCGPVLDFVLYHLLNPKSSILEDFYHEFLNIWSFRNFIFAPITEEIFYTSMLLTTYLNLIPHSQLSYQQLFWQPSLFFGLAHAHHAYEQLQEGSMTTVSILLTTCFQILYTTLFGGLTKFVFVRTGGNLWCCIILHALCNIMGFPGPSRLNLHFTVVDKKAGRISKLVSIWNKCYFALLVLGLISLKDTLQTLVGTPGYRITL
# VLA-4 inh = inhibition in a human VLA-4 binding assay | P13612 | VLA-4 expressing cells, ligand binding flow cytometry | inhibition, % (about 7 µM as worked out from the volumes in the protocol) | actives 0.2% (n = 330,000); in the data active means inhibition above about 50%
# VLA-4 allo CP = confirmation of allosteric modulators of human VLA-4 integrin; AID 2813; shares compounds with VLA-4 inh; U937 cells, HUTS-21 LIBS mAb binding, flow cytometry; LDV ligand present at threefold Kd; actives 2% (n = 1,300); inhibition, % at 6.7 µM; in the data active means inhibition above about 40%;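 further: 0% = ligand without compound and 100% = no ligand background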
# Active calls of the source: *; i = inactive; / = not tested or not shown; ! = not confirmed by another sample. Only some compounds are listed: those with a hit (about 2.6% of all), similar ones and a draw of the others.
SMILES,TAAR1 antag,TAAR1 ag,Platelet DG rel,Rce1 inh,VLA-4 inh,VLA-4 allo CP
CC(C)n1nnnc1SCC(=O)NCCc1ccccc1,3.8,8.4,-2.0,i,-4.3,/
CCCCC[C@@H]1C=C(C(=O)O)[C@H](c2ccc(F)cc2)N1S(=O)(=O)c1ccc(C)cc1,6.1,-1.1,/,/,-22.4,0.0
COC(=O)C1=CO[C@@H](O[C@@H]2O[C@H](CO)[C@@H](O)[C@H](O)[C@H]2O)C2C1CC(O)O[C@H]2C (some centres undefined),11.1,5.0,/,/,17.8,/
Cc1ccc(/C=N/n2c(-c3cccs3)n[nH]c2=S)cc1,-20.8,-2.9,-8.5,i,-2.5,/
Cc1ccc(C)n1-c1ccc(N2CCOCC2)c([N+](=O)[O-])c1,5.7,0.8,-2.8,i,6.0,/
COCCSc1ccccc1C(=O)N1CCc2ccccc2C1,11.9,5.2,3.2,/,52.0*,2.0
CCN(CC)CCNC(=O)COc1ccc(OC)cc1,-14.0,0.4,6.6,i,57.1*!,1.1
COc1ccc(OC)c(N/C(C)=C/C(=O)c2ccccc2)c1,19.5,3.5,-2.1,i,-5.0,/
Cc1nc([N+](=O)[O-])c(NCCO)n1Cc1ccccc1,3.6,1.9,7.7,i,53.9*,2.7
Cc1ccc(CNC(=O)[C@H](C)NC(=O)C2CCN(C(=O)[C@@H]3CCCN3C(=O)OC(C)(C)C)CC2)cc1,0.9,-0.3,-1.3,i,-18.3,/
COc1ccc(Cc2c(-c3ccc(C)cc3)nc3ccc(Cl)cn23)c(C)c1,-4.0,-1.9,/,/,/,/
COc1ccc(/C=N/NC(=O)c2cccc(O)c2)cc1Cn1nc(C)c([N+](=O)[O-])c1C,-4.9,6.7,-9.4,i,0.7,/
CCCCC[C@@H]1C=C(C(=O)O)[C@H](c2ccc(Cl)c(Cl)c2)N1S(=O)(=O)c1ccc(C)cc1,14.9,3.3,/,/,42.4,/
CCCCOc1ccc(C(=O)OCC(=O)N2CCCCCC2)cc1,7.4,2.8,/,/,9.9,3.1
Cc1cc(Cl)nc(-n2nc(C)cc2C)n1,-9.5,-0.4,13.2,i,17.1,2.0
COc1ccc(OC)c(C2CC(=O)Nc3cc(OC)c(OC)c(OC)c32)c1 (centres undefined),1.7,9.4,5.8,i,15.6,4.7
COC(=O)c1cc(S(=O)(=O)N2CCN(c3ccc(OC)cc3)CC2)cn1C,-9.7,1.1,-7.4,i,0.6,/
COc1cccc(-c2sc3ccc(OC)cc3c2-c2ccc(OCCN3CCOCC3)cc2)c1,29.0,6.0,/,/,18.5,7.3
O=C1Nc2ccc(F)cc2C12OCCO2,4.8,-1.5,0.0,i,50.7*,-0.2
C[C@H](CO)N1C[C@H](C)[C@@H](CN(C)C(=O)Nc2ccc(C(F)(F)F)cc2)Oc2c(NC(=O)Nc3ccccc3)cccc2C1=O,24.0,6.3,/,/,14.6,/
CC(C)C[C@H]1CN(CCCC[C@@H]2CNC(=O)C(=O)N2CC2CCCCC2)C(=O)C(=O)N1CCc1ccc(O)cc1,0.8,1.0,/,/,/,/
Cc1ccc(CNC(=O)C2CCC(=O)N(CCc3ccccc3)C2)s1 (centres undefined),-11.7,4.8,-1.7,i,3.6,/
Cc1cc(C)n(CC(O)CN2C(=O)NC(C)(C)C2=O)n1 (centres undefined),12.1,-0.4,9.1,i,54.2*,1.8
CC(C)CC(=O)NC(=S)Nc1cccc(NC(=O)c2ccccc2Cl)c1,7.5,8.7,-5.1,i,-12.0,/
COc1ccc(Cc2c(C3CCCCC3)nc3ccc(Br)cn23)c(C)c1,17.5,-0.3,/,/,/,/
SMILES,TAAR1 antag,TAAR1 ag,Platelet DG rel,Rce1 inh,VLA-4 inh,VLA-4 allo CP
COc1ccc(-c2sc(Nc3ccccc3)n[n+]2-c2ccc(F)cc2)cc1Br,-0.1,11.1,0.0,i,13.3,/
C=CCOc1cccc(/C=N/NC(=O)CN2CCCCC2)c1,-5.4,1.0,3.8,i,8.9,/
CCOC(=O)c1c(C)[nH]c(C(=O)COC(=O)CSC)c1C,1.2,4.5,13.8,i,91.4*,-6.7
CCCCC[C@@H]1C=C(C(=O)O)[C@H](c2ccc(OC)c(OC)c2)N1S(=O)(=O)c1ccc(C)cc1,-5.1,-1.2,/,/,26.8,3.3
CC(=O)Nc1ccc(S(=O)(=O)NCC(=O)NC(C)c2ccc(S(N)(=O)=O)cc2)cc1 (centres undefined),-20.5,2.8,6.5,i,-2.7,1.3
CC(NC(=O)Cc1ccc(NS(=O)(=O)c2cccc(C(F)(F)F)c2)cc1)c1ccccn1 (centres undefined),-6.4,-2.6,-1.3,i,7.6,/
CCOC(=O)c1c(-c2ccccc2)csc1NC(=O)CCN1C(=O)c2ccccc2C1=O,-2.2,1.2,18.1,i,43.5,8.6
C#CCNC(=O)C[C@@H]1C[C@@]2(C(=O)OCC)CCCC=C2N(Cc2ccc3c(c2)OCO3)C1=O,-12.6,-0.4,/,/,/,/
Cc1cc(NC(=O)COc2coc(CN3CCN(c4ccccc4F)CC3)cc2=O)no1,-17.7,1.6,-3.8,i,-0.5,/
Cc1cc(=O)oc2c3c(cc(OCC(=O)NC(Cc4ccc(Cl)cc4)C(=O)O)c12)OC(C)(C)CC3 (centres undefined),-12.6,-0.8,1.3,i,21.9,13.0
CCCCNC(=O)Cn1c(=O)oc2cc(S(=O)(=O)N3CC(C)CC(C)C3)ccc21 (centres undefined),1.7,5.7,-1.7,i,-9.7,-3.9
COc1cc2c3nc4n(c(=O)c3n(CC(=O)NCC3CCCO3)c2cc1OC)CCS4 (centres undefined),-15.4,0.5,-5.3,i,-2.4,/
CCN=C(Nc1ccc2c(c1)OCO2)SC1CC(=O)N(c2ccccc2F)C1=O (centres undefined),22.2,8.0,-0.4,i,8.6,/
COc1cccc(CNS(=O)(=O)c2ccc3c(c2)C(C)(C)C(=O)N3C)c1,/,/,0.8,i,-13.2,-5.8
Cc1cc2nc3n(c2cc1C)CCCN3,-1.9,-0.1,1.2,i,12.6,/
CC(=O)NC(=S)Nc1ccc(NC(=O)c2cccs2)cc1,0.9,2.1,-60.7,i,42.5,-11.0
C[C@@H]1ON(C)[C@H]2C[C@H]3c4[nH]c5c(-c6cc(Cl)cc(Cl)c6)cccc5c4CCN3C(=O)[C@@H]12,-8.8,-0.3,/,/,/,/
CSc1cccc(N2C(=O)C3CCCN3C2=S)c1 (centres undefined),-4.9,-0.4,0.7,i,47.3,-13.4
CSc1ncccc1C(=O)OCC(=O)N1CCc2ccccc21,0.4,1.7,/,/,15.5,/
O=C(COc1ccccc1)NCc1nnc2c3ccccc3c(-c3ccccc3)nn12,3.7,7.0,-19.0,i,55.7*,0.6
CCCn1c(=O)c(C(=O)NNC(=O)c2ccccc2[N+](=O)[O-])c(O)c2ccccc21,-26.0,1.2,3.0,/,7.3,/
CC(CCc1ccco1)NC(=O)Cn1ncc2c1-c1ccccc1OC2 (centres undefined),-10.3,1.3,18.6,i,56.6*,4.4
